Experimental data as given in ChEMBL document CHEMBL3259782, “Synthesis and biological evaluation of chalcones as potential antileishmanial agents” (Eur J Med Chem, 2014).

Experiments:
Leishmania donovani [1] = assay: Antiamastigote activity against amastigote stage of Leishmania donovani MHOM/IN/80/Dd8 expressing luciferase firefly reporter gene infected in mouse J774A1 cells after 72 hrs by luminescence assay; format: functional, organism-based; details: MHOM/IN/80/Dd8, J774.A1, 72 h
How it was run: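 J-774A.1 macrophages were seeded at 4 x 10^4/mL in RPMI-1640 with 10% heat-inactivated FCS at 37 °C, 5% CO2. After 24 h they were infected with stationary-phase luciferase-expressing promastigotes at 4 x 10^5/mL. Uninternalized parasites were washed off after 24 h. Compounds were tested at 7 dilutions from 40 µM for 72 h. Luminescence was read with Steady Glo. IC50 came from four-parameter Hill fitting, averaged over at least duplicates.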

[2] = Cytotoxicity against African green monkey Vero cells assessed as cell viability after 72 hrs by MTT assay; format: cell-based; details: chlorocebus sabaeus
How it was run: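 Vero cells at 1 x 10^5/mL were exposed to 7 concentrations from 400 µM at 37 °C in CO2 for 72 h. MTT (5 mg/mL in PBS) was then added for 2 h at 37°C. Formazan was dissolved in DMSO and absorbance read at 540 nm. CC50 was estimated and averaged over at least duplicates.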

[3] = (§1) Selectivity index, ratio of CC50 for African green monkey Vero cells to IC50 for promastigote stage of Leishmania donovani MHOM/IN/80/Dd8; format: functional; details: in the assay text read “amastigote stage” for “promastigote stage”
How it was run: (§2)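 SI was calculated as Vero CC50 (MTT, 72 h) divided by IC50 against intracellular amastigotes in J-774A.1 cells (luciferase luminescence, 72 h).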

Leishmania donovani [4] = assay: Antipromastigote activity against Leishmania donovani MHOM/IN/80/Dd8 expressing luciferase firefly reporter gene at 25 uM after 96 hrs by luminescence assay; details: MHOM/IN/80/Dd8, 96 h
Leishmania donovani [5] = assay: Antileishmanial activity against Leishmania donovani MHOM/IN/80/Dd8 infected in golden hamster assessed as inhibition of amastigotes multiplication at 30 mg/kg, po for 5 days treatment started 15 days after infection measured on day 7; format: functional
How it was run: (§3)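 Golden hamsters of both sexes were infected intracardially with 1 x 10^7 amastigotes. A pre-treatment splenic biopsy was taken after 15 days, and only animals with +1 grade infection (5-10 amastigotes/100 spleen cell nuclei) were used, five per compound. Dosing began 2 days after that biopsy and ran on consecutive days. Splenic biopsy on day 7 after the last dose was Giemsa-stained. PI = 100-[(ANAT x 100)/(INAT x TIUC)].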

Leishmania donovani [6] = assay: Antileishmanial activity against Leishmania donovani MHOM/IN/80/Dd8 infected in golden hamster assessed as inhibition of amastigotes multiplication at 50 mg/kg, ip for 5 days treatment started 15 days after infection measured on day 7; format: functional; details: MHOM/IN/80/Dd8, ip, route intraperitoneal; how it was run: as §3
Vero = assay: as §1; format: functional; details: in the assay text read “amastigote stage” for “promastigote stage”; how it was run: as §2
Leishmania donovani [7] = assay: Antileishmanial activity against Leishmania donovani MHOM/IN/80/Dd8 infected in golden hamster assessed as inhibition of amastigotes multiplication at 40 mg/kg, ip for 5 days treatment started 15 days after infection measured on day 7; format: functional, organism-based; set-up: dose 40 mg/kg; how it was run: as §3
Leishmania donovani [8] = assay: Antileishmanial activity against Leishmania donovani MHOM/IN/80/Dd8 infected in golden hamster assessed as inhibition of amastigotes multiplication at 50 mg/kg, ip for 10 days treatment started 15 days after infection measured on day 7; format: functional; details: MHOM/IN/80/Dd8, ip, route intraperitoneal; how it was run: as §3
Leishmania donovani [9] = assay: Antileishmanial activity against Leishmania donovani MHOM/IN/80/Dd8 infected in golden hamster assessed as inhibition of amastigotes multiplication at 100 mg/kg, ip for 5 days treatment started 15 days after infection measured on day 7; format: functional; details: MHOM/IN/80/Dd8, ip, route intraperitoneal; how it was run: as §3

Row | Compound | IC50 (Leishmania donovani [1]) | CC50 at 72 h [2] | Ratio CC50/IC50 [3] | inhibition at 25 µM (Leishmania donovani [4]) | further results
1 | CC1(C)C=Cc2c(ccc(C(=O)/C=C/c3ccc(OCCN4CCCCC4)cc3)c2O)O1 | 17.7 µM | > 400 µM | >22.6 | 100% | 
2 | CC1(C)C=Cc2c(ccc(C(=O)/C=C/c3ccc(F)cc3)c2O)O1 | 16.7 µM | 158 µM | 9.5 | 99% | 
3 | CC1(C)C=Cc2c(ccc(C(=O)/C=C/c3cc(C=O)ccc3O)c2O)O1 | > 20 µM |  |  | 94.5% | 
4 | CC1(C)C=Cc2c(ccc(C(=O)/C=C/c3ccc(F)c(F)c3)c2O)O1 | 17 µM | 146 µM | 8.6 | 99.9% | 
5 | CC1(C)C=Cc2c(ccc(C(=O)/C=C/c3ccc4ccoc4c3)c2O)O1 | > 20 µM |  |  | 91.2% | 
6 | CCOc1cc(/C=C/C(=O)c2ccc3c(c2O)C=CC(C)(C)O3)ccc1F | 12.1 µM | 185 µM | 15.3 | 99.9% | 
7 | CC1(C)C=Cc2c(ccc(C(=O)/C=C/c3cnc4ccccc4c3)c2O)O1 |  |  |  | 62.2% | 
8 | CC1(C)C=Cc2c(ccc(C(=O)/C=C/c3cc4ccccc4nc3Cl)c2O)O1 | 12.1 µM | 257 µM | 21.2 | 100% | 
9 | COc1ccc(/C=C/C(=O)c2ccc3c(c2O)C=CC(C)(C)O3)cc1OC | 11.9 µM | 267 µM | 22.4 | 98.2% | 
10 | CCCCCCCCCCCCCCCCOP(=O)([O-])OCC[N+](C)(C)C [MILTEFOSINE] |  |  | 6.2 | 100% | inhibition in vivo at 30 mg/kg (Leishmania donovani [5]): 98.5%
11 | CC1(C)C=Cc2c(ccc(C(=O)/C=C/c3ccc(O)cc3)c2O)O1 | > 20 µM |  |  | 70.2% | 
12 | O=C(/C=C/c1ccc(OCCN2CCCCC2)cc1)c1ccc(OCCN2CCCCC2)cc1 | > 20 µM |  |  | 99.9% | 
13 | CC1(C)C=Cc2c(ccc(C(=O)/C=C/c3ccc(Br)cc3)c2O)O1 | > 20 µM |  |  | 100% | 
14 | CC1(C)C=Cc2c(ccc(C(=O)/C=C/c3cccnc3)c2O)O1 | 22.2 µM | 8.6 µM | 0.4 | 100% | 
15 | CC(C)=CCC/C(C)=C/COc1ccc(C(=O)/C=C/c2ccc(OCCN3CCCC3)cc2)cc1 |  |  |  | 100% | 
16 | CCOc1ccc(/C=C/C(=O)c2ccc(OCCN3CCCCC3)cc2)cc1 | > 20 µM |  |  | 99.9% | 
17 | CCN(CC)CCOc1ccc(/C=C/C(=O)c2ccc3c(c2O)C=CC(C)(C)O3)cc1 | 14.9 µM | 341 µM | 22.9 | 100% | 
18 | sodium stibogluconate |  |  |  |  | Ratio CC50/IC50 (Vero): > 8; inhibition (Leishmania donovani [7]): 89.5%
19 | CC1(C)C=Cc2c(ccc(C(=O)/C=C/c3ccc(Cl)cc3)c2O)O1 | 17.9 µM | 92.2 µM | 5.1 | 99.9% | 
20 | CC1(C)C=Cc2c(ccc(C(=O)/C=C/c3ccc(OCCN4CCCC4)cc3)c2O)O1 | > 20 µM |  |  | 100% | 
21 | CC(C)=CCC/C(C)=C/CC/C(C)=C/COc1ccc(C(=O)/C=C/c2ccc(N(C)C)cc2)cc1 | > 20 µM |  |  | 76.1% | 
22 | CC1(C)C=Cc2c(ccc(C(=O)/C=C/c3ccc(Cl)c(Cl)c3)c2O)O1 | 13.9 µM | 142 µM | 10.2 | 99.9% | 
23 | CN(C)c1ccc(/C=C/C(=O)c2ccc3c(c2O)C=CC(C)(C)O3)cc1 | 19.8 µM | > 400 µM | >20.2 | 97.1% | 

More lines, main results first:

Row | IC50 (Leishmania donovani [1]) | Compound | CC50 at 72 h [2] | Ratio CC50/IC50 [3] | inhibition at 25 µM (Leishmania donovani [4]) | further results
24 | 9.3 µM | CN(C)c1ccc(/C=C/C(=O)c2ccc(OCCN3CCCCC3)cc2)cc1 | 251 µM | 27 | 99.9% | 
25 | 9.7 µM | CC1(C)C=Cc2c(ccc(C(=O)/C=C/c3ccc(Cl)cc3Cl)c2O)O1 | 131 µM | 13.5 | 99.9% | 
26 | 5.2 µM | CC1(C)C=Cc2c(ccc(C(=O)/C=C/c3ccc([N+](=O)[O-])cc3)c2O)O1 | 106 µM | 20.4 | 97.4% | 
27 | 6.1 µM | CC(=O)Nc1ccc(/C=C/C(=O)c2ccc3c(c2O)C=CC(C)(C)O3)cc1 | 278 µM | 45.6 | 98.7% | 
28 | 8.2 µM | CC1(C)C=Cc2c(ccc(C(=O)/C=C/c3ccc(C#N)cc3)c2O)O1 | 80.2 µM | 9.8 | 99.6% | 
29 | 2 µM | CCN(CC)CCOc1ccc(/C=C/C(=O)c2ccc3c(c2OCCN(CC)CC)C=CC(C)(C)O3)cc1 | 325 µM | 162.5 | 100% | inhibition in vivo at 50 mg/kg (Leishmania donovani [6]): 48.5%
30 | 2.8 µM | CC1(C)C=Cc2c(ccc(C(=O)/C=C/c3ccc(OCCN4CCCCC4)cc3)c2OCCN2CCCCC2)O1 | 86.5 µM | 30.9 | 100% | 
31 | 2 µM | CC1(C)C=Cc2c(ccc(C(=O)/C=C/c3ccccn3)c2O)O1 | 20.5 µM | 10.2 | 99.9% | 
32 | 9.3 µM | CC(C)=CCC/C(C)=C/COc1ccc(C(=O)/C=C/c2ccc(O)cc2)cc1 | 12.9 µM | 1.4 | 95.2% | 
33 | 5.1 µM | CCOc1ccc(/C=C/C(=O)c2ccc3c(c2O)C=CC(C)(C)O3)cc1 | 215 µM | 42.1 | 88.9% | 
34 | 4.1 µM | CC(C)=CCOc1ccc(C(=O)/C=C/c2ccc(N(C)C)cc2)cc1 | > 400 µM | >97.6 | 84.2% | 
35 | 2.5 µM | CC1(C)C=Cc2c(ccc(C(=O)/C=C/c3ccc(OCCN4CCCC4)cc3)c2OCCN2CCCC2)O1 | 258 µM | 103.2 | 99.9% | 
36 | 3.1 µM | COc1ccc(/C=C/C(=O)c2ccc(OC/C=C(\C)CCC=C(C)C)cc2)cc1 | 146 µM | 47.2 | 93% | inhibition in vivo at 50 mg/kg (Leishmania donovani [8]): 83.3%; inhibition in vivo at 100 mg/kg (Leishmania donovani [9]): 75.9%
37 | 5.3 µM | Cc1ccc2nc(Cl)c(/C=C/C(=O)c3ccc4c(c3O)C=CC(C)(C)O4)cc2c1 | 399 µM | 75.3 | 99.8% | 
